Results from ChEMBL document CHEMBL4351006, “A new exploration towards aminothiazolquinolone oximes as potentially multi-targeting antibacterial agents: Design, synthesis and evaluation acting on microbes, DNA, HSA and topoisomerase IV” (Eur J Med Chem, 2019).
Values after ≈ are worked out from the molar mass of the structure shown. Active and inactive are the calls of the source. No cut-off for these calls is given here.

Columns and labels:
Staphylococcus aureus [1] = assay: Antibacterial activity against methicillin resistant Staphylococcus aureus N315 assessed as reduction in bacterial cell viability incubated for 24 hrs by two fold serial dilution method; assay type: functional; details: N315, 24 h
Outline: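 MIC by two-fold serial dilution following CLSI, with chloromycin and norfloxacin as reference drugs.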

Enterococcus faecalis = assay: Antibacterial activity against Enterococcus faecalis assessed as reduction in bacterial cell viability incubated for 24 hrs by two fold serial dilution method; assay type: functional
Outline: (§1)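 Broth two-fold serial dilution run to CLSI guidelines. Chloromycin, norfloxacin and fluconazole served as reference drugs.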

Staphylococcus aureus [2] = assay: Antibacterial activity against Staphylococcus aureus assessed as reduction in bacterial cell viability incubated for 24 hrs by two fold serial dilution method; assay type: functional; outline: as §1
Staphylococcus aureus [3] = assay: Antibacterial activity against Staphylococcus aureus ATCC 25923 assessed as reduction in bacterial cell viability incubated for 24 hrs by two fold serial dilution method; assay type: functional; details: ATCC 25923, 24 h; outline: as §1
Staphylococcus aureus [4] = assay: Antibacterial activity against Staphylococcus aureus ATCC 29213 assessed as reduction in bacterial cell viability incubated for 24 hrs by two fold serial dilution method; assay type: functional; details: ATCC 29213, 24 h; outline: as §1
Klebsiella pneumoniae [5] = assay: Antibacterial activity against Klebsiella pneumoniae assessed as reduction in bacterial cell viability incubated for 24 hrs by two fold serial dilution method; assay type: functional; outline: as §1
Escherichia coli [6] = assay: Antibacterial activity against Escherichia coli ATCC 25922 assessed as reduction in bacterial cell viability incubated for 24 hrs by two fold serial dilution method; assay type: functional; details: ATCC 25922, 24 h; outline: as §1
Escherichia coli [7] = assay: Antibacterial activity against Escherichia coli assessed as reduction in bacterial cell viability incubated for 24 hrs by two fold serial dilution method; assay type: functional; outline: as §1
Pseudomonas aeruginosa [8] = assay: Antibacterial activity against Pseudomonas aeruginosa assessed as reduction in bacterial cell viability incubated for 24 hrs by two fold serial dilution method; assay type: functional; outline: as §1
Pseudomonas aeruginosa [9] = assay: Antibacterial activity against Pseudomonas aeruginosa ATCC 27853 assessed as reduction in bacterial cell viability incubated for 24 hrs by two fold serial dilution method; assay type: functional; details: ATCC 27853, 24 h; outline: as §1
Acinetobacter baumannii = assay: Antibacterial activity against Acinetobacter baumannii assessed as reduction in bacterial cell viability incubated for 24 hrs by two fold serial dilution method; assay type: functional; outline: as §1
Candida albicans [10] = assay: Antifungal activity against Candida albicans assessed as reduction in fungal cell viability incubated for 24 hrs by two fold serial dilution method; assay type: functional; outline: as §1
Candida albicans [11] = assay: Antifungal activity against Candida albicans ATCC 90023 assessed as reduction in fungal cell viability incubated for 24 hrs by two fold serial dilution method; assay type: functional; details: ATCC 90023, 24 h; outline: as §1
Candida tropicalis [12] = assay: Antifungal activity against Candida tropicalis assessed as reduction in fungal cell viability incubated for 24 hrs by two fold serial dilution method; assay type: functional; outline: as §1
Aspergillus fumigatus = assay: Antifungal activity against Aspergillus fumigatus assessed as reduction in fungal cell viability incubated for 24 hrs by two fold serial dilution method; assay type: functional; outline: as §1
Staphylococcus aureus [13] = assay: Potency index, ratio of MIC of chloromycin to MIC of compound for antibacterial activity against methicillin resistant Staphylococcus aureus N315 assessed as reduction in bacterial cell viability incubated for 24 hrs by two fold serial dilution method; assay type: functional
Staphylococcus aureus [14] = assay: Potency index, ratio of MIC of norfloxacin to MIC of compound for antibacterial activity against methicillin resistant Staphylococcus aureus N315 assessed as reduction in bacterial cell viability incubated for 24 hrs by two fold serial dilution method; assay type: functional
Staphylococcus aureus [15] = assay: Antibacterial activity against methicillin resistant Staphylococcus aureus assessed as fold change after 16 serial passages at 0.5 times of MIC incubated for 12 hrs by sequential passaging method; assay type: functional
Staphylococcus aureus [16] = assay: Antibacterial activity against methicillin resistant Staphylococcus aureus assessed as change in drug resistance after 16 serial passages in presence of cefixime at 0.5 times of MIC incubated for 12 hrs by serial dilution method; assay type: functional, organism-based
[17] = Cytotoxicity against human A549 cells assessed as cell viability upto 139.52 uM incubated for 24 hrs by MTT assay relative to control; assay type: cell-based; details: read-out: Activity
Outline: (§2)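 MTT viability assay in A549 and BEAS-2B cells, with doxorubicin at 0.50 μM as positive control. Viability is plotted with standard deviation from three independent experiments.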

[18] = Cytotoxicity against human BEAS2B cells assessed as cell viability upto 139.52 uM incubated for 24 hrs by MTT assay relative to control; assay type: cell-based; details: BEAS-2B cells, read-out: Activity; outline: as §2
Staphylococcus aureus [19] = assay: Induction of membrane permeabilization in methicillin resistant Staphylococcus aureus assessed as increase in fluorescence intensity at 12 times of MIC incubated for 2 hr by propidium iodide staining based fluorescence microscopy; assay type: functional, organism-based
Outline: (§3)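 MRSA cells were treated with the compound and stained with propidium iodide, which enters cells with damaged membranes and fluoresces on binding DNA. Fluorescence intensity was followed over time against untreated bacteria.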

Calf thymus DNA [20] = assay: Binding affinity to calf thymus DNA by UV-visible spectrophotometric method; assay type: nucleic-acid assay; details: Bos taurus
Calf thymus DNA [21] = assay: Competitive binding affinity to calf thymus DNA assessed as inhibition of binding of neutral red by UV-visible spectrophotometric method; assay type: nucleic-acid assay; details: Bos taurus
Albumin [22] = target: T1, Albumin (Homo sapiens, UniProt P02768); assay: Binding affinity to HSA assessed as Stern-Volmer quenching constant at 286 K by fluorescence spectroscopy; assay type: ADME; details: isolated protein
Albumin [23] = target: T1, Albumin; assay: Binding affinity to HSA assessed as Stern-Volmer quenching constant at 298 K by fluorescence spectroscopy; assay type: ADME; details: isolated protein
Albumin [24] = target: T1, Albumin; assay: Binding affinity to HSA assessed as Stern-Volmer quenching constant at 310 K by fluorescence spectroscopy; assay type: ADME; details: isolated protein
Albumin [25] = target: T1, Albumin; assay: Binding affinity to HSA assessed as quenching constant at 286 K by fluorescence spectroscopy; assay type: ADME; details: isolated protein
Albumin [26] = target: T1, Albumin; assay: Binding affinity to HSA assessed as quenching constant at 298 K by fluorescence spectroscopy; assay type: ADME; details: isolated protein
Albumin [27] = target: T1, Albumin; assay: Binding affinity to HSA assessed as quenching constant at 310 K by fluorescence spectroscopy; assay type: ADME; details: isolated protein
Albumin [28] = target: T1, Albumin; assay: Binding affinity to HSA assessed as binding constant at 286 K by fluorescence spectroscopy based Scatchard method; assay type: ADME; details: isolated protein
Albumin [29] = target: T1, Albumin; assay: Binding affinity to HSA assessed as binding constant at 298 K by fluorescence spectroscopy based Scatchard method; assay type: ADME; details: isolated protein
Albumin [30] = target: T1, Albumin; assay: Binding affinity to HSA assessed as binding constant at 310 K by fluorescence spectroscopy based Scatchard method; assay type: ADME; details: isolated protein
Albumin [31] = target: T1, Albumin; assay: Binding affinity to HSA assessed as change in enthalpy at 298 K by Van't Hoff plot analysis; assay type: ADME; details: isolated protein
Albumin [32] = target: T1, Albumin; assay: Binding affinity to HSA assessed as change in gibbs free energy at 286 K by Van't Hoff plot analysis; assay type: ADME; details: isolated protein
Albumin [33] = target: T1, Albumin; assay: Binding affinity to HSA assessed as change in gibbs free energy at 298 K by Van't Hoff plot analysis; assay type: ADME; details: isolated protein
Albumin [34] = target: T1, Albumin; assay: Binding affinity to HSA assessed as change in gibbs free energy at 310 K by Van't Hoff plot analysis; assay type: ADME; details: isolated protein
Albumin [35] = target: T1, Albumin; assay: Binding affinity to HSA assessed as change in entropy at 298 K by Van't Hoff plot analysis; assay type: ADME; details: isolated protein
Staphylococcus aureus [36] = assay: Antibacterial activity against methicillin resistant Staphylococcus aureus N315 assessed as reduction in bacterial cell viability in presence of cefixime incubated for 24 hrs by two fold serial dilution method; assay type: functional; details: N315, 24 h
Staphylococcus aureus [37] = assay: Antibacterial activity against Staphylococcus aureus assessed as reduction in bacterial cell viability in presence of cefixime incubated for 24 hrs by two fold serial dilution method; assay type: functional
Klebsiella pneumoniae [38] = assay: Antibacterial activity against Klebsiella pneumoniae assessed as reduction in bacterial cell viability in presence of cefixime incubated for 24 hrs by two fold serial dilution method; assay type: functional
Staphylococcus aureus [39] = assay: Synergistic antibacterial activity against Staphylococcus aureus assessed as FICI in presence of cefixime incubated for 24 hrs by two fold serial dilution method; assay type: functional
Klebsiella pneumoniae [40] = assay: Synergistic antibacterial activity against Klebsiella pneumoniae assessed as FICI in presence of cefixime incubated for 24 hrs by two fold serial dilution method; assay type: functional
Staphylococcus aureus [41] = assay: Induction of membrane permeabilization in methicillin resistant Staphylococcus aureus assessed as increase in fluorescence intensity steady state at 12 times of MIC after 100 mins by propidium iodide staining based fluorescence microscopy; assay type: functional, organism-based; outline: as §3
Candida albicans [42] = assay: Synergistic antifungal activity against Candida albicans assessed as FICI in presence of fluconazole incubated for 24 hrs by two fold serial dilution method
Candida tropicalis [43] = assay: Synergistic antifungal activity against Candida tropicalis assessed as FICI in presence of fluconazole incubated for 24 hrs by two fold serial dilution method
Candida parapsilosis = assay: Antifungal activity against Candida parapsilosis ATCC 22019 assessed as reduction in fungal cell viability incubated for 24 hrs by two fold serial dilution method; details: Lodderomyces parapsilosis, ATCC 22019, 24 h
Candida albicans [44] = assay: Antifungal activity against Candida albicans assessed as reduction in fungal cell viability in presence of fluconazole incubated for 24 hrs by two fold serial dilution method
Candida tropicalis [45] = assay: Antifungal activity against Candida tropicalis assessed as reduction in fungal cell viability in presence of fluconazole incubated for 24 hrs by two fold serial dilution method
Staphylococcus aureus [46] = assay: Potentiation of cefixime-mediated antibacterial activity against methicillin resistant Staphylococcus aureus N315 assessed as cefixime MIC incubated for 24 hrs by two fold serial dilution method (reference value: 31.52 10^-3 mM); assay type: functional; details: N315, 24 h
Staphylococcus aureus [47] = assay: Potentiation of cefixime-mediated antibacterial activity against Staphylococcus aureus assessed as cefixime MIC incubated for 24 hrs by two fold serial dilution method (reference value: 31.52 10^-3 mM); assay type: functional
Klebsiella pneumoniae [48] = assay: Potentiation of cefixime-mediated antibacterial activity against Klebsiella pneumoniae assessed as cefixime MIC incubated for 24 hrs by two fold serial dilution method (reference value: 15.76 10^-3 mM); assay type: functional
Candida albicans [49] = assay: Potentiation of fluconazole-mediated antifungal activity against Candida albicans assessed as fluconazole MIC incubated for 24 hrs by two fold serial dilution method (reference value: 13.06 10^-3 mM); assay type: functional
Candida tropicalis [50] = assay: Potentiation of fluconazole-mediated antifungal activity against Candida tropicalis assessed as fluconazole MIC incubated for 24 hrs by two fold serial dilution method (reference value: 26.12 10^-3 mM); assay type: functional

T1 sequence (P02768 whole entry): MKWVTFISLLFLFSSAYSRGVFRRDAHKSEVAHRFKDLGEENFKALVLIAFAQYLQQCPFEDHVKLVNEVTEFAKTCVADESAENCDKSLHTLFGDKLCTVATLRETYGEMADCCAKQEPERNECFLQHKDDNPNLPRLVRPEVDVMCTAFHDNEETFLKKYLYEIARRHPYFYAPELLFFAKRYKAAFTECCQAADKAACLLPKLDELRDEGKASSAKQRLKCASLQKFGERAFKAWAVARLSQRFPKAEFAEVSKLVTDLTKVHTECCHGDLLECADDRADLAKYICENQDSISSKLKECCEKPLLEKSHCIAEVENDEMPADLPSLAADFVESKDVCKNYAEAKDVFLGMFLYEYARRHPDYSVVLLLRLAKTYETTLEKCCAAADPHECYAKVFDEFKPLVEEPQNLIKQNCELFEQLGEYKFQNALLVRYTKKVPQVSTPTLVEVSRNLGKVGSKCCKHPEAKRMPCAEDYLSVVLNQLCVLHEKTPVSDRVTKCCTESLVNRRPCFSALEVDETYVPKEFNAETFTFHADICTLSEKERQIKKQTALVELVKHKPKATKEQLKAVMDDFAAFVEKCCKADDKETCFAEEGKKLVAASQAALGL

CCn1cc(-c2csc(N)n2)c(=O)c2cc(F)c(N3CCN(C/C(C)=N/OC)CC3)cc21
MIC (Staphylococcus aureus [1]): 9 µM (≈ 4.13 µg/mL) | MIC (Enterococcus faecalis): 70 µM (≈ 32.1 µg/mL) | MIC (Staphylococcus aureus [2]): 35 µM (≈ 16 µg/mL) | MIC (Staphylococcus aureus [3]): 17 µM (≈ 7.8 µg/mL) | MIC (Staphylococcus aureus [4]): 140 µM (≈ 64.2 µg/mL) | MIC (Klebsiella pneumoniae [5]): 70 µM (≈ 32.1 µg/mL) | MIC (Escherichia coli [6]): 35 µM (≈ 16 µg/mL) | MIC (Escherichia coli [7]): 70 µM (≈ 32.1 µg/mL) | MIC (Pseudomonas aeruginosa [8]): 70 µM (≈ 32.1 µg/mL) | MIC (Pseudomonas aeruginosa [9]): 35 µM (≈ 16 µg/mL) | MIC (Acinetobacter baumannii): 279 µM (≈ 128 µg/mL) | MIC (Candida albicans [10]): 70 µM (≈ 32.1 µg/mL) | MIC (Candida albicans [11]): 17 µM (≈ 7.8 µg/mL) | MIC (Candida tropicalis [12]): 70 µM (≈ 32.1 µg/mL) | MIC (Aspergillus fumigatus): 35 µM (≈ 16 µg/mL) | Ratio (Staphylococcus aureus [13]): 5 | Ratio (Staphylococcus aureus [14]): 2 | fold change (FC) (Staphylococcus aureus [15]): inactive | Activity (Staphylococcus aureus [16]): inactive | viability at 24 h [17]: > 75% | viability at 24 h [18]: > 75% | Activity (Staphylococcus aureus [19]): Active | K (Calf thymus DNA [20]): 2.51 ×10⁴ L/mol | Activity (Calf thymus DNA [21]): Active | KSV (Albumin [22]): 1.89 ×10⁵ L/mol | KSV (Albumin [23]): 1.79 ×10⁵ L/mol | KSV (Albumin [24]): 1.57 ×10⁵ L/mol | Kq (Albumin [25]): 2.95 ×10¹³ L/mol/s | Kq (Albumin [26]): 2.8 ×10¹³ L/mol/s | Kq (Albumin [27]): 2.45 ×10¹³ L/mol/s | Kb (Albumin [28]): 1.81 ×10⁵ L/mol | Kb (Albumin [29]): 1.63 ×10⁵ L/mol | Kb (Albumin [30]): 1.44 ×10⁵ L/mol | deltaH (Albumin [31]): -6.9355 kcal/mol | deltaG (Albumin [32]): -6.5084 kcal/mol | deltaG (Albumin [33]): -6.4904 kcal/mol | deltaG (Albumin [34]): -6.4725 kcal/mol | deltaS (Albumin [35]): -6.247 J/mol.K | MIC (Staphylococcus aureus [36]): 4.36 µM | MIC (Staphylococcus aureus [37]): 8.72 µM | MIC (Klebsiella pneumoniae [38]): 8.72 µM | fractional inhibitory concentration index (FICI) (Staphylococcus aureus [39]): 0.5 | fractional inhibitory concentration index (FICI) (Klebsiella pneumoniae [40]): 0.625 | Activity (Staphylococcus aureus [41]): Active | fractional inhibitory concentration index (FICI) (Candida albicans [42]): 0.281 | fractional inhibitory concentration index (FICI) (Candida tropicalis [43]): 1.25 | MIC (Candida parapsilosis): 70 µM (≈ 32.1 µg/mL) | MIC (Candida albicans [44]): 2.18 µM | MIC (Candida tropicalis [45]): 17.4 µM

C=CC1=C(C(=O)O)N2C(=O)[C@@H](NC(=O)/C(=N\OCC(=O)O)c3csc(N)n3)[C@H]2SC1 [CEFIXIME]
MIC (Staphylococcus aureus [46]): 3.94 µM | MIC (Staphylococcus aureus [47]): 7.88 µM | MIC (Klebsiella pneumoniae [48]): 7.88 µM | MIC (Candida albicans [49]): 3.26 µM | MIC (Candida tropicalis [50]): 26.1 µM
